Measurements published in ChEMBL document CHEMBL2040716, “Discovery of a new antileishmanial hit in 8-nitroquinoline series” (Eur J Med Chem, 2012).

Tests used:
[1] = Cytotoxicity against human HepG2 cells after 72 hrs by MTT assay; assay type: cell-based
How it was run: (§1)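 Cells plated in RPMI with 10% FBS, L-glutamine, penicillin/streptomycin at 37 °C, 6% CO2. After 24 h, a range of compound concentrations was added for 72 h. Wells checked for precipitate; MTT for 2 h at 37 °C; formazan dissolved in DMSO; A570 with 630 nm reference. Viability as % of untreated control; CC50 from dose-response curve, mean of two independent experiments.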

[2] = Selectivity index, ratio of CC50 for mouse J774A1 cells to IC50 for Leishmania donovani MHOM/IN/00/DEVI promastigotes; assay type: functional, J774.A1
How it was run: (§2)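 SI computed as CC50 (HepG2 or J774) divided by L. donovani promastigote IC50. Both values come from the MTT assays above, each the mean of two independent experiments.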

[3] = Cytotoxicity against mouse J774A1 cells after 72 hrs by MTT assay; assay type: cell-based, J774.A1; how it was run: as §1
Leishmania donovani [4] = assay: Antileishmanial activity against Leishmania donovani MHOM/IN/00/DEVI promastigotes after 72 hrs by MTT assay; assay type: functional, organism-based
How it was run: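 Late log-phase promastigotes in Schneider's medium with 20% FCS, 2 mM L-glutamine, penicillin/streptomycin, at 10^6 parasites/mL. Compounds in DMSO (final <0.5% v/v) over a concentration range, in duplicate, 72 h at 27 °C. MTT 0.5 mg/mL added for 6 h at 27 °C; pellet dissolved in DMSO; A570. IC50 by non-linear regression versus control; mean of two independent experiments.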

[5] = Selectivity index, ratio of CC50 for human HepG2 cells to IC50 for Leishmania donovani MHOM/IN/00/DEVI promastigotes; assay type: functional; how it was run: as §2
Leishmania infantum = assay: Antileishmanial activity against Leishmania infantum MCAN/ES/98/LLM-877 promastigotes after 72 hrs by MTT assay; assay type: functional, organism-based; conditions: MCAN/ES/98/LLM-877, 72 h
Leishmania donovani [6] = assay: Antileishmanial activity against Leishmania donovani MHOM/IN/00/DEVI amastigotes infected in mouse J774A.1 cells after 120 hrs by Giemsa staining-based microscopic analysis; conditions: J774.A1, 120 h
Toxoplasma gondii = assay: Antitoxoplasmic activity against Toxoplasma gondii PRU tachyzoites infected in human HFF cells assessed as beta-galactosidase activity after 72 hrs by colorimetric assay; assay type: functional, cell-based
How it was run: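 HFF monolayers grown to confluence (3.10^4 cells/well) in RPMI with 10% FCS at 37 °C, 6% CO2. Infected with 1 × 10^4 PRU-β-Gal tachyzoites for 3 h, then compounds (DMSO <0.5% v/v) added in triplicate for 72 h. 1 mM CPRG for 6 h; read at 570 and 630 nm, blanked on uninfected wells. IC50 by non-linear regression; mean of two experiments.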

With `O=Cc1ccc2ccccc2n1` the CC50 at 72 h [1] was over 100 µM, the “Ratio CC50/IC50” value [2] was under 0.58 and the CC50 at 72 h [3] was 28.8 µM. The IC50 (Leishmania donovani [4]) was over 50 µM.
Work on `Cc1ccc2cc([N+](=O)[O-])ccc2n1` yielded a CC50 at 72 h [1] of over 100 µM, a CC50 at 72 h [3] of over 100 µM and an IC50 (Leishmania donovani [4]) of over 50 µM.
`O=[N+]([O-])c1cccc2ncccc12` showed a CC50 at 72 h [1] of over 100 µM, a CC50 at 72 h [3] of over 100 µM and an IC50 (Leishmania donovani [4]) of over 50 µM.
For `O=[N+]([O-])c1cccc2cccnc12`, the CC50 at 72 h [1] was over 100 µM, the CC50 at 72 h [3] was over 100 µM and the IC50 (Leishmania donovani [4]) was over 50 µM.
With `Cc1ccc2cccc([N+](=O)[O-])c2n1` the CC50 at 72 h [1] was over 100 µM, the CC50 at 72 h [3] was over 100 µM and the IC50 (Leishmania donovani [4]) was over 50 µM.
`Oc1ccc2ccccc2n1` showed a CC50 at 72 h [1] of over 100 µM, a CC50 at 72 h [3] of over 100 µM and an IC50 (Leishmania donovani [4]) of over 50 µM.
In the case of `O=Cc1ccc2c([N+](=O)[O-])cccc2n1`, the CC50 at 72 h [1] is reported as 92 µM, the “Ratio CC50/IC50” value [5] is reported as under 1.8 and the “Ratio CC50/IC50” value [2] is reported as under 0.46. For the same compound, the CC50 at 72 h [3] was 22.8 µM and the IC50 (Leishmania donovani [4]) was over 50 µM.
With `Clc1ccc2ccccc2n1` the CC50 at 72 h [1] was over 100 µM, the CC50 at 72 h [3] was over 100 µM and the IC50 (Leishmania donovani [4]) was over 50 µM.
`O=[N+]([O-])c1cccc2nc(Cl)ccc12` showed a CC50 at 72 h [1] of over 100 µM, a CC50 at 72 h [3] of over 100 µM and an IC50 (Leishmania donovani [4]) of over 50 µM.
For `O=[N+]([O-])c1cccc2nc(O)ccc12`, the CC50 at 72 h [1] was over 100 µM, the CC50 at 72 h [3] was over 100 µM and the IC50 (Leishmania donovani [4]) was over 50 µM.
In the case of `O=[N+]([O-])c1ccc2nc(O)ccc2c1`, the CC50 at 72 h [1] is reported as over 100 µM, the “Ratio CC50/IC50” value [2] is reported as under 1.7 and the CC50 at 72 h [3] is reported as 83.7 µM. For the same compound, the IC50 (Leishmania donovani [4]) was over 50 µM.
`C[C@@H]1[C@H](O)[C@@H](C)/C=C/C=C/C=C/C=C/C=C/C=C/C=C/[C@H](O[C@@H]2O[C@H](C)[C@@H](O)[C@H](N)[C@@H]2O)C[C@@H]2O[C@](O)(C[C@@H](O)C[C@@H](O)[C@H](O)CC[C@@H](O)C[C@@H](O)CC(=O)O[C@H]1C)C[C@H](O)[C@H]2C(=O)O` [AMPHOTERICIN B] showed an IC50 (Leishmania infantum) of 0.05 µM, a CC50 at 72 h [3] of 3.1 µM and an IC50 (Leishmania donovani [4]) of 0.1 µM.
With `COc1cccc2c1C(=O)c1c(O)c3c(c(O)c1C2=O)C[C@@](O)(C(=O)CO)C[C@@H]3O[C@H]1C[C@H](N)[C@H](O)[C@H](C)O1` [DOXORUBICIN] the CC50 at 72 h [3] was 0.02 µM.
With `CCCCCCCCCCCCCCCCOP(=O)([O-])OCC[N+](C)(C)C` [MILTEFOSINE] the CC50 at 72 h [1] was 50.3 µM, the IC50 (Leishmania donovani [6]) was 6.8 µM and the IC50 (Leishmania infantum) was 11.6 µM. It also gave a CC50 at 72 h [3] of 94.6 µM.
For `N=C(N)c1ccc(OCCCCCOc2ccc(C(=N)N)cc2)cc1` [PENTAMIDINE], the CC50 at 72 h [1] was 2.3 µM, the “Ratio CC50/IC50” value [5] was 0.38 and the “Ratio CC50/IC50” value [2] was 0.17. It also gave an IC50 (Leishmania donovani [6]) of over 20 µM, an IC50 (Leishmania infantum) of 8.2 µM and a CC50 at 72 h [3] of 1 µM. For the same compound, the IC50 (Leishmania donovani [4]) was 6 µM.
`CCc1nc(N)nc(N)c1-c1ccc(Cl)cc1` [PYRIMETHAMINE] showed an IC50 (Toxoplasma gondii) of 0.8 µM.
In the case of `Cc1ccc2ccccc2n1` [QUINALDINE], the CC50 at 72 h [1] is reported as over 100 µM, the CC50 at 72 h [3] is reported as over 100 µM and the IC50 (Leishmania donovani [4]) is reported as over 50 µM.
For `c1ccc2ncccc2c1` [QUINOLINE], the CC50 at 72 h [1] was over 100 µM, the CC50 at 72 h [3] was over 100 µM and the IC50 (Leishmania donovani [4]) was over 50 µM.
